ChEMBL document CHEMBL1138563, “Synthesis and in vitro antimicrobial activity of some novel substituted benzimidazole derivatives having potent activity against MRSA” (2009)
Values after ≈ are worked out from the molar mass of the structure shown.

Experiments:
Assay type in all cases: functional
Staphylococcus aureus [1] = assay: Antimicrobial activity against Staphylococcus aureus ATCC 25923 by tube dilution method
Summary of the method: (§1)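 Tube dilution MIC assay. Compounds and standard drugs were dissolved in 50% DMSO–water as stock. The stock was diluted 4-fold with culture medium plus bacterial suspension to give the starting test concentration. That initial tube contained 12.5% DMSO, so no data were taken from it. The MIC was then read across the dilution series.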

Staphylococcus aureus [2] = assay: Antimicrobial activity against methicillin-resistant Staphylococcus aureus ATCC […] by tube dilution method; summary of the method: as §1
Staphylococcus aureus [3] = assay: Antimicrobial activity against methicillin-resistant Staphylococcus aureus isolates by tube dilution method; summary of the method: as §1
Escherichia coli = assay: Antimicrobial activity against Escherichia coli ATCC 25922 by tube dilution method
Summary of the method: (§2)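 Tube dilution MIC determination. Test agents and reference drugs are dissolved as a stock in 50% DMSO–water, then diluted 4-fold with culture medium plus inoculum. The first dilution (12.5% DMSO) is excluded from scoring. The read-out is the minimum inhibitory concentration.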

Bacillus subtilis = assay: Antimicrobial activity against Bacillus subtilis ATCC 6633 by tube dilution method; summary of the method: as §2
Candida albicans = assay: Antimicrobial activity against Candida albicans ATCC 10145 by tube dilution method; summary of the method: as §2

SMILES | MIC (Staphylococcus aureus [1]) | MIC (Staphylococcus aureus [2]) | MIC (Staphylococcus aureus [3]) | MIC (Escherichia coli) | MIC (Bacillus subtilis) | MIC (Candida albicans)
COc1ccc(-c2nc3cc(Cl)c(Cl)cc3n2C2CCCC2)cc1 | 25 µg/mL (≈ 69.2 µM) | 25 µg/mL (≈ 69.2 µM) | 25 µg/mL (≈ 69.2 µM) | 50 µg/mL (≈ 138 µM) | 50 µg/mL (≈ 138 µM) | 6.25 µg/mL (≈ 17.3 µM)
Nc1nc2cc(Cl)c(Cl)cc2n1C1CCCC1 | 3.12 µg/mL (≈ 11.5 µM) | 6.25 µg/mL (≈ 23.1 µM) | 6.25 µg/mL (≈ 23.1 µM) | 50 µg/mL (≈ 185 µM) | 6.25 µg/mL (≈ 23.1 µM) | 6.25 µg/mL (≈ 23.1 µM)
CC(=O)Oc1ccc(-c2nc3cc(Cl)c(Cl)cc3n2C2CCCC2)cc1 | 50 µg/mL (≈ 128 µM) | 50 µg/mL (≈ 128 µM) | 50 µg/mL (≈ 128 µM) | 25 µg/mL (≈ 64.2 µM) | 25 µg/mL (≈ 64.2 µM) | 12.5 µg/mL (≈ 32.1 µM)
Fc1ccc(-c2nc3cc(Cl)c(Cl)cc3[nH]2)cc1 | 3.12 µg/mL (≈ 11.1 µM) | 3.12 µg/mL (≈ 11.1 µM) | 3.12 µg/mL (≈ 11.1 µM) | 50 µg/mL (≈ 178 µM) | 6.25 µg/mL (≈ 22.2 µM) | 6.25 µg/mL (≈ 22.2 µM)
Clc1cc2ncn(C3CCCC3)c2cc1Cl | 6.25 µg/mL (≈ 24.5 µM) | 6.25 µg/mL (≈ 24.5 µM) | 6.25 µg/mL (≈ 24.5 µM) | 50 µg/mL (≈ 196 µM) | 12.5 µg/mL (≈ 49 µM) | 12.5 µg/mL (≈ 49 µM)
Clc1cc2nc(Cl)n(C3CCCC3)c2cc1Cl | 3.12 µg/mL (≈ 10.8 µM) | 6.25 µg/mL (≈ 21.6 µM) | 6.25 µg/mL (≈ 21.6 µM) | 50 µg/mL (≈ 173 µM) | 25 µg/mL (≈ 86.3 µM) | 50 µg/mL (≈ 173 µM)
CC(C)Nc1nc2cc(Cl)c(Cl)cc2n1C1CCCC1 | 50 µg/mL (≈ 160 µM) | 50 µg/mL (≈ 160 µM) | 50 µg/mL (≈ 160 µM) | 50 µg/mL (≈ 160 µM) | 50 µg/mL (≈ 160 µM) | 50 µg/mL (≈ 160 µM)
CCOc1cc2c(cc1Cl)nc(-c1ccc(OC(C)=O)cc1)n2C1CCCC1 | 50 µg/mL (≈ 125 µM) | 50 µg/mL (≈ 125 µM) | 50 µg/mL (≈ 125 µM) | 50 µg/mL (≈ 125 µM) | 25 µg/mL (≈ 62.7 µM) | 6.25 µg/mL (≈ 15.7 µM)
CCOc1cc2c(cc1Cl)nc(-c1ccc(Cl)cc1)n2C1CCCC1 | 50 µg/mL (≈ 133 µM) | 50 µg/mL (≈ 133 µM) | 50 µg/mL (≈ 133 µM) | 50 µg/mL (≈ 133 µM) | 25 µg/mL (≈ 66.6 µM) | 25 µg/mL (≈ 66.6 µM)
CCOc1cc2c(cc1Cl)nc(-c1cccc([N+](=O)[O-])c1)n2C1CCCC1 | 50 µg/mL (≈ 130 µM) | 25 µg/mL (≈ 64.8 µM) | 12.5 µg/mL (≈ 32.4 µM) | 50 µg/mL (≈ 130 µM) | 25 µg/mL (≈ 64.8 µM) | 6.25 µg/mL (≈ 16.2 µM)
COc1ccc(-c2nc3cc(Cl)ccc3n2C2CCCC2)cc1 | 50 µg/mL (≈ 153 µM) | 50 µg/mL (≈ 153 µM) | 50 µg/mL (≈ 153 µM) | 25 µg/mL (≈ 76.5 µM) | 25 µg/mL (≈ 76.5 µM) | 12.5 µg/mL (≈ 38.2 µM)
Fc1ccc(-c2nc3cc(Cl)ccc3n2C2CCCC2)cc1 | 25 µg/mL (≈ 79.4 µM) | 25 µg/mL (≈ 79.4 µM) | 25 µg/mL (≈ 79.4 µM) | 25 µg/mL (≈ 79.4 µM) | 12.5 µg/mL (≈ 39.7 µM) | 12.5 µg/mL (≈ 39.7 µM)
CC(C)(C)c1ccc(-c2nc3cc(Cl)ccc3n2C2CCCC2)cc1 | 50 µg/mL (≈ 142 µM) | 12.5 µg/mL (≈ 35.4 µM) | 6.25 µg/mL (≈ 17.7 µM) | 25 µg/mL (≈ 70.8 µM) | 50 µg/mL (≈ 142 µM) | 12.5 µg/mL (≈ 35.4 µM)
N#Cc1ccc(-c2nc3cc(Cl)ccc3n2C2CCCC2)cc1 | 50 µg/mL (≈ 155 µM) | ≥ 50 µg/mL | ≥ 50 µg/mL | 50 µg/mL (≈ 155 µM) | 50 µg/mL (≈ 155 µM) | 6.25 µg/mL (≈ 19.4 µM)
Clc1ccc2c(c1)nc(-c1ccc(OCc3ccccc3)cc1)n2C1CCCC1 | 3.12 µg/mL (≈ 7.74 µM) | 6.25 µg/mL (≈ 15.5 µM) | 6.25 µg/mL (≈ 15.5 µM) | 50 µg/mL (≈ 124 µM) | 50 µg/mL (≈ 124 µM) | 25 µg/mL (≈ 62 µM)
Clc1ccc(-c2nc3cc(Cl)ccc3n2C2CCCC2)cc1 | 50 µg/mL (≈ 151 µM) | 50 µg/mL (≈ 151 µM) | 50 µg/mL (≈ 151 µM) | 25 µg/mL (≈ 75.5 µM) | 25 µg/mL (≈ 75.5 µM) | 25 µg/mL (≈ 75.5 µM)
Fc1ccc(-c2nc3cc(Cl)c(Cl)cc3n2C2CCCC2)cc1 | 25 µg/mL (≈ 71.6 µM) | 50 µg/mL (≈ 143 µM) | 50 µg/mL (≈ 143 µM) | 25 µg/mL (≈ 71.6 µM) | 50 µg/mL (≈ 143 µM) | 25 µg/mL (≈ 71.6 µM)
